Experimental findings from ChEMBL document CHEMBL2040752, “Synthesis and effects of some novel tetrahydronaphthalene derivatives on proliferation and nitric oxide production in lipopolysaccharide activated Raw 264.7 macrophages” (Eur J Med Chem, 2011) are described below.

Activity calls are given as the source filed them. The calls are words filed in the database; no cut-off is given here.

For orientation: inhibition means the change of the read-out against control, counted positive when it falls.

In data set [1] the test system is RAW264.7. Kind of data set: Cytotoxicity against mouse RAW264.7 cells at 50 uM by MTT assay. The class given is cell-based. The note with it: raw264.7, 50 µM. The procedure, abridged: (§1)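 RAW 264.7 macrophages (4 ×10⁴ per well) pretreated with compound for 1 h, then held with or without LPS ([…]) for 20 h. After the supernatant was removed for nitrite assay, cells got 0.5 mg/mL MTT for 1 h at 37 °C. Formazan was dissolved in DMSO for at least 2 h in the dark and read at 550 nm; data are absorbance, mean ± S.D.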

The test system of data set [2] is RAW264.7. Put plainly: Inhibition of nitrite level in LPS-induced mouse RAW264.7 cells at 5 uM by Griess assay relative to LPS treated control. The data set is classed as functional. The procedure, abridged: (§2)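 RAW 264.7 cells (4 ×10⁴ per well) pre-incubated with compound for 1 h, then stimulated with LPS ([…]) for 20 h. Supernatant mixed 1:1 with Griess reagent (1% sulfanilamide, 0.1% naphthylethylenediamine dihydrochloride, 2% phosphoric acid) for 10 min at room temperature, read at 550 nm against a NaNO₂ standard curve. Nitrite in the LPS-only group is set as 100%; % inhibition given as mean ± value.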
(In general: Griess reagent forms a coloured azo dye with nitrite.)

Data set [3] deals with RAW264.7. Put plainly: Inhibition of nitrite level in LPS-induced mouse RAW264.7 cells at 50 uM by Griess assay relative to LPS treated control. The class given is functional. The procedure, abridged: as §2
Data set [4] has as its system RAW264.7. Kind of data set: Cytotoxicity against mouse RAW264.7 cells at 5 uM by MTT assay. The class given is cell-based. The note with it: raw264.7, 5 µM. The method in brief:
as §1
(In general: Tetrazolium assays rely on reduction of a dye to a coloured formazan, in cell work by metabolically active cells.)

Regarding `Cc1cc2c(cc1NC(=O)/C=C/c1ccc(O)c(O)c1)C(C)(C)CCC2(C)C`, the Activity entry in the data set with RAW264.7 [1] is “Toxic”. The same compound returned an inhibition at 5 µM with RAW264.7 [2] of 23.3%. Moreover, the inhibition at 50 µM with RAW264.7 [3] is 46.2%.
With `O=C(O)/C=C/c1ccc(O)c(O)c1` [CAFFEIC ACID], the Activity result in the data set with RAW264.7 [1] and in the data set on RAW264.7 [4] was “Non-toxic” throughout. In the data set with RAW264.7 [2], this compound registered an inhibition at 5 µM of 23.2%. For the same compound, in the data set on RAW264.7 [3], the inhibition at 50 µM is 44.2%.
With `Cc1cc2c(cc1NC(=O)CCCC[C@@H]1CCSS1)C(C)(C)CCC2(C)C`, the inhibition at 5 µM in the data set with RAW264.7 [2] was found to be 28.5%. Moreover, 50 µM produced 22.8% inhibition in the data set with RAW264.7 [3].
Turning to `CC1(C)CC(NC(=O)c2ccc3c(c2)C(C)(C)CCC3(C)C)CC(C)(C)N1`, the Activity entry in the data set with RAW264.7 [1] and in the data set with RAW264.7 [4] was “Non-toxic” each time. The inhibition at 5 µM with RAW264.7 [2] amounted to 19.1%. Also, at 50 µM the inhibition with RAW264.7 [3] was 42.9%.
Consider `CC1(C)CCC(C)(C)c2cc(C(=O)NN3CCOCC3)ccc21`, for which the Activity entry in the data set on RAW264.7 [1] is “Toxic”. This compound had an inhibition at 5 µM in the data set with RAW264.7 [2] of 5.8%. Besides, the inhibition at 50 µM in the data set on RAW264.7 [3] came to 34.3%.
In the case of `CC1(C)CCC(C)(C)c2cc(C(=O)NC3CC3)ccc21`, in the data set on RAW264.7 [1], the Activity entry is “Toxic”. Also, testing at 5 µM in the data set with RAW264.7 [2] gave an inhibition of 20.5%. The same compound displayed an inhibition at 50 µM in the data set on RAW264.7 [3] of 38.2%.
Regarding `Cc1cc2c(cc1NC(=O)CCCc1ccccc1)C(C)(C)CCC2(C)C`, the Activity entry with RAW264.7 [1] is “Toxic”. Further, the inhibition entry in the data set with RAW264.7 [2] and with RAW264.7 [3] was “inactive” throughout.
As to `CC1=C(/C=C/C(C)=C/C=C/C(C)=C/C(=O)O)C(C)(C)CCC1` [TRETINOIN], the Activity result in the data set with RAW264.7 [1] and with RAW264.7 [4] was “Non-toxic” each time. In the data set with RAW264.7 [2], this compound returned an inhibition at 5 µM of 57.2%. In addition, the inhibition at 50 µM in the data set with RAW264.7 [3] was determined as 66%.
In the case of `CC1(C)CCC(C)(C)c2cc(C(=O)NCCN3CCOCC3)ccc21`, in the data set on RAW264.7 [1], the Activity result is recorded as “Toxic”. At 5 µM the inhibition in the data set on RAW264.7 [2] was 14.3%. For the same compound, the inhibition at 50 µM with RAW264.7 [3] is 40.1%.
For `CC1(C)CCC(C)(C)c2cc(C(=O)NN3CCCCCC3)ccc21` the same measures were “Toxic”, 25.7% and 43.6%.
`CC1(C)CCC(C)(C)c2cc(C(=O)NCc3ccc(F)cc3F)ccc21`: the Activity entry in the data set on RAW264.7 [1] is “Toxic”. Also, the inhibition entry with RAW264.7 [2] was “inactive”. Also, in the data set on RAW264.7 [3], testing at 50 µM gave an inhibition of 7.7%.
For `CC1(C)CCC(C)(C)c2cc(C(=O)NN3CCCCC3)ccc21` the same measures were “Toxic”, “inactive” and 10.5%.
For `CC1(C)CCC(C)(C)c2cc(C(=O)Nc3nccs3)ccc21` the same measures were “Toxic”, “inactive” and 33.5%.
As to `COc1ccc(CCCC(=O)Nc2cc3c(cc2C)C(C)(C)CCC3(C)C)cc1OC`, in the data set on RAW264.7 [1], the Activity entry is reported as “Toxic”. Also, the inhibition entry in the data set with RAW264.7 [2] and in the data set with RAW264.7 [3] was “inactive” each time.
On to `O=C(O)CCCCC1CCSS1` (stereo not drawn) [LIPOIC ACID, ALPHA], for which the Activity result in the data set with RAW264.7 [1] and with RAW264.7 [4] was “Non-toxic” throughout. Testing at 5 µM with RAW264.7 [2] gave an inhibition of 25.2%. For the same compound, in the data set on RAW264.7 [3], 50 µM produced 46% inhibition.
In the case of `Cc1c(C)c2c(c(C)c1O)CCC(C)(C(=O)O)O2` (stereo not drawn) [TROLOX], the Activity entry in the data set on RAW264.7 [1] and in the data set with RAW264.7 [4] was “Non-toxic” in each case. The compound also came in with an inhibition at 5 µM in the data set on RAW264.7 [2] of 33.4%. This compound also registered an inhibition at 50 µM in the data set with RAW264.7 [3] of 39.3%.
Regarding `Cc1cc2c(cc1NC(=O)C1(C)CCc3c(C)c(O)c(C)c(C)c3O1)C(C)(C)CCC2(C)C` (stereo not drawn), the Activity result in the data set on RAW264.7 [1] is reported as “Toxic”. In the data set with RAW264.7 [2], the inhibition entry was “inactive”. The inhibition at 50 µM in the data set with RAW264.7 [3] came out at 10.5%.
Take `CCOC(=O)N1CCC(NC(=O)c2ccc3c(c2)C(C)(C)CCC3(C)C)CC1`: the inhibition entry in the data set with RAW264.7 [2] is “inactive”. In the data set with RAW264.7 [3], the inhibition at 50 µM is 30%.
For the compound `CC(=O)Oc1c(C)c(C)c2c(c1C)CCC(C)(C(=O)Nc1cc3c(cc1C)C(C)(C)CCC3(C)C)O2` (stereo not drawn), in the data set on RAW264.7 [2], the inhibition at 5 µM stood at 15.8%. In the data set on RAW264.7 [3], this compound showed an inhibition at 50 µM of 4.4%.
`CC1(C)CCC(C)(C)c2cc(C(=O)NC3CCN(Cc4ccccc4)CC3)ccc21`: the Activity entry in the data set with RAW264.7 [1] and with RAW264.7 [4] was “Non-toxic” in each case. In addition, the inhibition at 5 µM in the data set on RAW264.7 [2] was determined as 21%. This compound also displayed an inhibition at 50 µM in the data set with RAW264.7 [3] of 22.5%.
Consider `Cc1cc2c(cc1NC(=O)/C=C/c1ccccc1)C(C)(C)CCC2(C)C`, for which the Activity result in the data set with RAW264.7 [1] was “Toxic”. In addition, the inhibition result in the data set with RAW264.7 [2] and in the data set on RAW264.7 [3] was “inactive” each time.
As to `COc1cc(/C=C/C(=O)Nc2cc3c(cc2C)C(C)(C)CCC3(C)C)ccc1O`, the Activity entry with RAW264.7 [1] is reported as “Toxic”. Moreover, the inhibition at 5 µM in the data set with RAW264.7 [2] worked out at 17.8%. In the data set on RAW264.7 [3], this compound came in with an inhibition at 50 µM of 48%.
Consider `CC1(C)CCC(C)(C)c2cc(C(=O)Nc3nc4ccccc4[nH]3)ccc21`, for which the Activity entry in the data set with RAW264.7 [1] and with RAW264.7 [4] was “Non-toxic” each time. The inhibition at 5 µM in the data set on RAW264.7 [2] came to 15.6%. The inhibition at 50 µM in the data set on RAW264.7 [3] was found to be 45.7%.
Consider `COc1cc(/C=C/C(=O)O)ccc1O` [FERULATE], for which the Activity result in the data set with RAW264.7 [1] and with RAW264.7 [4] was “Non-toxic” throughout. Further, the inhibition at 5 µM with RAW264.7 [2] was 24.8%. This compound also yielded an inhibition at 50 µM in the data set on RAW264.7 [3] of 39.1%.
In the case of `CC1(C)CCC(C)(C)c2cc(C(=O)NC3CC(C)(C)N([O])C(C)(C)C3)ccc21`, the Activity entry in the data set on RAW264.7 [1] is “Toxic”. In the data set on RAW264.7 [2], the inhibition at 5 µM amounted to 18.2%. This compound also displayed an inhibition at 50 µM in the data set with RAW264.7 [3] of 59.2%.
As for `CC1(C)CCC(C)(C)c2cc(C(=O)NCc3ccc(Cl)cc3Cl)ccc21`, in the data set on RAW264.7 [2], the inhibition result is “inactive”. This compound also returned an inhibition at 50 µM with RAW264.7 [3] of 6.6%.
For the compound `COc1ccc(/C=C/C(=O)Nc2cc3c(cc2C)C(C)(C)CCC3(C)C)cc1OC`, the Activity result in the data set on RAW264.7 [1] and in the data set with RAW264.7 [4] was “Non-toxic” throughout. Further, in the data set with RAW264.7 [2], the inhibition at 5 µM was 24.1%. This compound also registered an inhibition at 50 µM in the data set with RAW264.7 [3] of 32.8%.
As to `CC1(C)CC(N)CC(C)(C)N1[O]` [TEMPAMINE], the Activity result in the data set on RAW264.7 [1] and in the data set on RAW264.7 [4] was “Non-toxic” throughout. In the data set on RAW264.7 [2], this compound gave an inhibition at 5 µM of 26.9%. In the data set on RAW264.7 [3], this compound registered an inhibition at 50 µM of 45.6%.
As for `CC1(C)CCC(C)(C)c2cc(C(=O)Nc3cccc4ccccc34)ccc21`, the inhibition at 5 µM with RAW264.7 [2] turned out to be 10.5%. Besides, in the data set with RAW264.7 [3], the inhibition at 50 µM was determined as 5.7%.
Turning to `CC1(C)CCC(C)(C)c2cc(C(=O)Nc3cc[nH]c(=O)n3)ccc21`, the Activity result in the data set with RAW264.7 [1] was “Toxic”. The compound also showed an inhibition at 5 µM in the data set on RAW264.7 [2] of 11.5%. In the data set with RAW264.7 [3], this compound had an inhibition at 50 µM of 21.1%.
Consider `Cc1cc2c(cc1NC(=O)c1ccc3c(c1)C(C)(C)CCC3(C)C)C(C)(C)CCC2(C)C`, for which the Activity result in the data set on RAW264.7 [1] and with RAW264.7 [4] was “Toxic” in each case. Further, the inhibition entry with RAW264.7 [2] and in the data set on RAW264.7 [3] was “inactive” each time.
Take `CC1(C)CCC(C)(C)c2cc(C(=O)NCc3ccccc3)ccc21`: the inhibition entry in the data set with RAW264.7 [2] was “inactive”. Also, in the data set with RAW264.7 [3], the inhibition at 50 µM came to 15.9%.
Turning to `CC1(C)CCC(C)(C)c2cc(C(=O)Nc3ncccn3)ccc21`, the inhibition result with RAW264.7 [2] was “inactive”. This compound yielded an inhibition at 50 µM with RAW264.7 [3] of 18.6%.
